Test results reported in ChEMBL document CHEMBL4371093, “Divirensols: Sesquiterpene Dimers from the Australian Termite Nest-Derived Fungus Trichoderma virens CMB-TN16” (J Nat Prod, 2019).
Activity calls are given as the source filed them. No cut-off for these calls is given here.

Key:
[1] = system: SW-620; assay: Growth inhibition of human SW620 cells up to 30 uM after 48 hrs by MTT assay; assay type: functional, cell-based
In short: (§1)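 Adherent cells grown with 10% FBS, 2 mM L-glutamine and penicillin/streptomycin at 37 °C, 5% CO2. Seeded at 3000 cells/well and attached for 18 h. Compound added at a final 30 μM in 1% DMSO for 48 h. MTT then added (final 0.5 mg/mL) for 4 h, formazan dissolved in DMSO, absorbance read at 580 nm. Negative control 1% DMSO, doxorubicin positive control. Run in duplicate. IC50 versus negative control.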

[2] = system: NCI-H460; assay: Growth inhibition of human NCI-H460 cells up to 30 uM after 48 hrs by MTT assay; assay type: functional, cell-based; in short: as §1
[3] = system: Staphylococcus aureus; assay: Antibacterial activity against Staphylococcus aureus ATCC 25923 up to 30 uM after 24 hrs by spectrophotometric method; assay type: functional, organism-based
In short: (§2)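 Bacteria grown on tryptic soy agar at 37 °C for 24 h. One colony moved to tryptic soy broth and adjusted to 10^4−10^5 CFU/mL. Compound in DMSO, diluted with water to a 600 μM stock in 20% DMSO, then added to broth at a final 30 μM in 1% DMSO. Incubated 37 °C for 24 h, OD600 read. Rifampicin positive control. IC50 taken as 50% growth inhibition.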

[4] = system: Bacillus spizizenii; assay: Antibacterial activity against Bacillus subtilis ATCC 6633 up to 30 uM after 24 hrs by spectrophotometric method; assay type: functional, organism-based; in short: as §2
[5] = system: Escherichia coli; assay: Antibacterial activity against Escherichia coli ATCC 25922 up to 30 uM after 24 hrs by spectrophotometric method; assay type: functional, organism-based; in short: as §2
[6] = Inhibition of DNA polymerase (unknown origin); parameters: species or system Homo sapiens
[7] = system: HeLa; assay: Growth inhibition of human HeLa cells; assay type: functional; settings: read-out: LD50 (the source's name)
[8] = system: MCF7; assay: Growth inhibition of human MCF7 cells; assay type: functional; settings: read-out: LD50 (the source's name)

CC(C)[C@H]1CC[C@@](O)(COC(=O)/C(=C/[C@@H]2[C@@H](C(C)C)CC[C@@]3(O)COC(=O)[C@@H]23)CO)[C@H]2C(=O)OCC(C(=O)O)=C[C@H]12
growth inhibition (GI) [1]: inactive | growth inhibition (GI) [2]: inactive | Activity [3]: inactive | Activity [4]: inactive | Activity [5]: inactive

CC(C)[C@H]1CCC(CO)=C[C@@H]1/C=C(\CO)C(=O)O
growth inhibition (GI) [1]: inactive | growth inhibition (GI) [2]: inactive | Activity [3]: inactive | Activity [4]: inactive | Activity [5]: inactive

CC(C)[C@H]1CC[C@@](O)(COC(=O)/C(=C/[C@H]2C3=C(CC[C@@H]2C(C)C)COC3=O)CO)[C@H]2C(=O)OCC(C(=O)O)=C[C@H]12
growth inhibition (GI) [1]: inactive | growth inhibition (GI) [2]: inactive | Activity [3]: inactive | Activity [4]: inactive | Activity [5]: inactive

CC(C)[C@H]1CC[C@@](O)(COC(=O)/C(=C/[C@H]2C=C(CO)CC[C@@H]2C(C)C)CO)[C@H]2C(=O)OCC(C(=O)O)=C[C@H]12
growth inhibition (GI) [1]: inactive | growth inhibition (GI) [2]: inactive | Activity [3]: inactive | Activity [4]: inactive | Activity [5]: inactive

CC(C)[C@H]1CC[C@@]2(OC(=O)/C(=C/[C@H]3C=C(CO)CC[C@@H]3C(C)C)CO)COC(=O)[C@H]2[C@@H]1/C=C(\CO)C(=O)O
growth inhibition (GI) [1]: inactive | growth inhibition (GI) [2]: inactive | Activity [3]: inactive | Activity [4]: inactive | Activity [5]: inactive

CC(C)[C@H]1CC[C@@](O)(COC(=O)C2=C[C@H]3[C@@H](OC2)[C@H](CO)CC[C@@H]3C(C)C)[C@H]2C(=O)OCC(C(=O)O)=C[C@H]12
growth inhibition (GI) [1]: inactive | growth inhibition (GI) [2]: inactive | Activity [3]: inactive | Activity [4]: inactive | Activity [5]: inactive

CC(C)[C@H]1CC[C@@](O)(COC(=O)/C(=C/[C@H]2C3=C(CC[C@@H]2C(C)C)COC3=O)CO)[C@@H](C(=O)O)[C@@H]1/C=C(\CO)C(=O)O
growth inhibition (GI) [1]: inactive | growth inhibition (GI) [2]: inactive | Activity [3]: inactive | Activity [4]: inactive | Activity [5]: inactive

CC(=O)OCC1=C[C@H](/C=C(\CO)C(=O)O)[C@@H](C(C)C)CC1
growth inhibition (GI) [1]: inactive | growth inhibition (GI) [2]: inactive | Activity [3]: inactive | Activity [4]: inactive | Activity [5]: inactive

CC(C)[C@H]1CC[C@@]2(OC(=O)/C(=C/[C@H]3C4=C(CC[C@@H]3C(C)C)COC4=O)CO)COC(=O)[C@H]2[C@@H]1/C=C(\CO)C(=O)O
growth inhibition (GI) [1]: inactive | growth inhibition (GI) [2]: inactive | Activity [3]: inactive | Activity [4]: inactive | Activity [5]: inactive

CC(=O)OC/C(=C\[C@H]1C=C(CO)CC[C@@H]1C(C)C)C(=O)O
growth inhibition (GI) [1]: inactive | growth inhibition (GI) [2]: inactive | Activity [3]: inactive | Activity [4]: inactive | Activity [5]: inactive

CC(C)C1CCC(O)(COC(=O)C2=CC3C(C(C)C)CCC4(CO4)C3C(=O)OC2)C2C(=O)OCC(C(=O)O)=CC12 (stereo not drawn)
IC50 [6]: 30.8 µM | CC50 [7]: 33 µM | CC50 [8]: 31.6 µM
